Source: ChEMBL document CHEMBL1121603, “Structure-activity relationships of antibacterial 6,7- and 7,8-disubstituted 1-alkyl-1,4-dihydro-4-oxoquinoline-3-carboxylic acids” (1980)
Values after ≈ are worked out from the molar mass of the structure shown.

What was measured:
Assay type in all cases: functional
Escherichia coli = experiment: In vitro for antibacterial activity against Gram-negative Escherichia coli […] JC-2.
Procedure, shortened: (§1)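 MIC in µg/mL, determined by a standard twofold serial dilution method on agar media.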

Pseudomonas aeruginosa = experiment: In vitro antibacterial activity against Gram-negative Pseudomonas aeruginosa V-1.; procedure, shortened: as §1
Staphylococcus aureus = experiment: In vitro antibacterial activity against Gram-positive, Staphylococcus aureus 209 P; procedure, shortened: as §1

| MIC (Escherichia coli) | MIC (Pseudomonas aeruginosa) | MIC (Staphylococcus aureus) | SMILES |
| --- | --- | --- | --- |
| 0.1 µg/mL (≈ 0.288 µM) | 3.13 µg/mL (≈ 9.01 µM) |  | CCN1CCN(c2cc3c(cc2F)c(=O)c(C(=O)O)cn3CC)CC1 |
| 0.2 µg/mL (≈ 0.598 µM) | 12.5 µg/mL (≈ 37.4 µM) | 0.39 µg/mL (≈ 1.17 µM) | CCn1cc(C(=O)O)c(=O)c2cc(F)c(N3CCC(O)CC3)cc21 |
| 0.2 µg/mL (≈ 0.624 µM) | 12.5 µg/mL (≈ 39 µM) | 0.78 µg/mL (≈ 2.44 µM) | CCn1cc(C(=O)O)c(=O)c2cc(F)c(N3CCOCC3)cc21 |
| 0.78 µg/mL (≈ 2.24 µM) | 12.5 µg/mL (≈ 36 µM) | 25 µg/mL (≈ 72 µM) | CCn1cc(C(=O)O)c(=O)c2cc(SC)c(N3CCNCC3)cc21 |
|  | 12.5 µg/mL (≈ 29.4 µM) |  | CCn1cc(C(=O)O)c(=O)c2cc(F)c(N3CCN(Cc4ccc(N)cc4)CC3)cc21 |
| 0.78 µg/mL (≈ 2.23 µM) | 25 µg/mL (≈ 71.5 µM) | 1.56 µg/mL (≈ 4.46 µM) | CCn1cc(C(=O)O)c(=O)c2cc(Cl)c(N3CCN(C)CC3)cc21 |
| 3.13 µg/mL (≈ 7.39 µM) | 25 µg/mL (≈ 59 µM) | 1.56 µg/mL (≈ 3.68 µM) | CCn1cc(C(=O)O)c(=O)c2cc(F)c(N3CCN(C(=O)c4ccccc4)CC3)cc21 |
| 0.39 µg/mL (≈ 0.989 µM) | 100 µg/mL (≈ 254 µM) | 1.56 µg/mL (≈ 3.96 µM) | CCn1cc(C(=O)O)c(=O)c2cc(Br)c(N3CCN(C)CC3)cc21 |
| 0.39 µg/mL (≈ 1.28 µM) | 12.5 µg/mL (≈ 41.1 µM) | 0.2 µg/mL (≈ 0.657 µM) | CCn1cc(C(=O)O)c(=O)c2cc(F)c(N3CCCC3)cc21 |
| 1.56 µg/mL (≈ 4.32 µM) | 100 µg/mL (≈ 277 µM) | 1.56 µg/mL (≈ 4.32 µM) | CCn1cc(C(=O)O)c(=O)c2cc(F)c(N3CCC(C(N)=O)CC3)cc21 |
| 0.1 µg/mL (≈ 0.285 µM) | 3.13 µg/mL (≈ 8.91 µM) | 0.39 µg/mL (≈ 1.11 µM) | CN1CCN(c2cc3c(cc2F)c(=O)c(C(=O)O)cn3CCF)CC1 |
| 0.1 µg/mL (≈ 0.302 µM) | 3.13 µg/mL (≈ 9.45 µM) | 1.56 µg/mL (≈ 4.71 µM) | C=Cn1cc(C(=O)O)c(=O)c2cc(F)c(N3CCN(C)CC3)cc21 |
| 0.1 µg/mL (≈ 0.277 µM) | 3.13 µg/mL (≈ 8.66 µM) | 0.39 µg/mL (≈ 1.08 µM) | CCn1cc(C(=O)O)c(=O)c2cc(F)c(N3CCC(N(C)C)CC3)cc21 |
| 0.78 µg/mL (≈ 2.59 µM) | 3.13 µg/mL (≈ 10.4 µM) | 12.5 µg/mL (≈ 41.5 µM) | CCn1cc(C(=O)O)c(=O)c2ccc(N3CCNCC3)cc21 |
| 0.39 µg/mL (≈ 1.09 µM) | 6.25 µg/mL (≈ 17.4 µM) | 0.39 µg/mL (≈ 1.09 µM) | C=CCN1CCN(c2cc3c(cc2F)c(=O)c(C(=O)O)cn3CC)CC1 |
| 6.25 µg/mL (≈ 13.8 µM) | > 100 µg/mL | 1.56 µg/mL (≈ 3.43 µM) | CCn1cc(C(=O)O)c(=O)c2cc(F)c(N3CCN(Cc4ccc([N+](=O)[O-])cc4)CC3)cc21 |

| MIC (Escherichia coli) | MIC (Pseudomonas aeruginosa) | MIC (Staphylococcus aureus) | SMILES |
| --- | --- | --- | --- |
| 0.78 µg/mL (≈ 2.05 µM) | 1.56 µg/mL (≈ 4.09 µM) | 1.56 µg/mL (≈ 4.09 µM) | O=C(O)c1cn(Cc2ccccc2)c2cc(N3CCNCC3)c(F)cc2c1=O |
| 0.78 µg/mL (≈ 1.9 µM) | 50 µg/mL (≈ 122 µM) | 0.39 µg/mL (≈ 0.952 µM) | CCn1cc(C(=O)O)c(=O)c2cc(F)c(N3CCN(Cc4ccccc4)CC3)cc21 |
| 0.1 µg/mL (≈ 0.275 µM) | 6.25 µg/mL (≈ 17.2 µM) | 0.78 µg/mL (≈ 2.15 µM) | CCn1cc(C(=O)O)c(=O)c2cc(F)c(N3CCN(CCO)CC3)cc21 |
| 0.39 µg/mL (≈ 1.4 µM) | 50 µg/mL (≈ 180 µM) | 0.78 µg/mL (≈ 2.8 µM) | CCn1cc(C(=O)O)c(=O)c2cc(F)c(N(C)C)cc21 |
| 0.78 µg/mL (≈ 2.25 µM) | 12.5 µg/mL (≈ 36.1 µM) | 25 µg/mL (≈ 72.2 µM) | CCn1cc(C(=O)O)c(=O)c2cc([N+](=O)[O-])c(N3CCNCC3)cc21 |
| 1.56 µg/mL (≈ 5.79 µM) | 100 µg/mL (≈ 371 µM) | 12.5 µg/mL (≈ 46.4 µM) | CCn1cc(C(=O)O)c(=O)c2cc(F)c(Cl)cc21 |
| 1.56 µg/mL (≈ 4.9 µM) | 50 µg/mL (≈ 157 µM) | 0.78 µg/mL (≈ 2.45 µM) | CCn1cc(C(=O)O)c(=O)c2cc(F)c(N3CCCCC3)cc21 |
| 6.25 µg/mL (≈ 21.3 µM) | 50 µg/mL (≈ 170 µM) | > 100 µg/mL | CCn1cc(C(=O)O)c(=O)c2cc(F)c(NCCN)cc21 |
| 0.39 µg/mL (≈ 1.17 µM) | 12.5 µg/mL (≈ 37.5 µM) | 3.13 µg/mL (≈ 9.39 µM) | CCn1cc(C(=O)O)c(=O)c2cc(F)c(N3CCNC(=O)C3)cc21 [3-OXO-1-PIPERAZINYL-NORFLOXACIN] |
| 1.56 µg/mL (≈ 4.32 µM) | 25 µg/mL (≈ 69.2 µM) | 0.78 µg/mL (≈ 2.16 µM) | CCn1cc(C(=O)O)c(=O)c2cc(F)c(N3CCN(C(C)=O)CC3)cc21 [4-N-ACETYL-1-PIPERAZINYL-NORFLOXACIN] |
| 0.39 µg/mL (≈ 1.12 µM) | 6.25 µg/mL (≈ 18 µM) | 1.56 µg/mL (≈ 4.49 µM) | CCn1cc(C(=O)O)c(=O)c2cc(F)c(N3CCN(C=O)CC3)cc21 [4-N-FORMYL-1-PIPERAZINYL-NORFLOXACIN] |
| 25 µg/mL (≈ 74.6 µM) | > 100 µg/mL | > 100 µg/mL | CCn1cc(C(=O)O)c(=O)c2cc(F)c(NCCNC(C)=O)cc21 [7-ACETYLAMINOETHYL-AMINO-FLUOROQUINONE] |
| 3.13 µg/mL (≈ 12.5 µM) | > 100 µg/mL | > 100 µg/mL | CCn1cc(C(=O)O)c(=O)c2cc(F)c(N)cc21 [7-AMINO-FLUOROQUINONE] |
| 0.39 µg/mL (≈ 1.56 µM) | 50 µg/mL (≈ 201 µM) | 6.25 µg/mL (≈ 25.1 µM) | CCn1cc(C(=O)O)c(=O)c2cc(F)c(C)cc21 [NALDIXIC ACID] |
| 0.1 µg/mL (≈ 0.3 µM) |  | 0.39 µg/mL (≈ 1.17 µM) | CCn1cc(C(=O)O)c(=O)c2cc(F)c(N3CCN(C)CC3)cc21 [PEFLOXACIN] |

| SMILES | MIC (Escherichia coli) | MIC (Pseudomonas aeruginosa) | MIC (Staphylococcus aureus) |
| --- | --- | --- | --- |
| CCn1cc(C(=O)OC)c(=O)c2cc(F)c(N3CCNCC3)cc21 | 12.5 µg/mL (≈ 37.5 µM) | 50 µg/mL (≈ 150 µM) | 100 µg/mL (≈ 300 µM) |
| CCn1cc(C(=O)O)c(=O)c2cc(C(C)=O)c(N3CCNCC3)cc21 | 100 µg/mL (≈ 291 µM) | > 100 µg/mL | 100 µg/mL (≈ 291 µM) |
| C=Cn1cc(C(=O)O)c(=O)c2cc(F)c(N3CCNCC3)cc21 | 0.1 µg/mL (≈ 0.315 µM) | 0.39 µg/mL (≈ 1.23 µM) | 3.13 µg/mL (≈ 9.86 µM) |
| CCOC(=O)c1cn(CC)c2cc(N3CCNCC3)c(F)cc2c1=O | 12.5 µg/mL (≈ 36 µM) | 50 µg/mL (≈ 144 µM) | 50 µg/mL (≈ 144 µM) |
| CCn1ccc(=O)c2cc(F)c(N3CCNCC3)cc21 | > 100 µg/mL | > 100 µg/mL | > 100 µg/mL |
| CCn1cc(C(=O)O)c(=O)c2cc(C#N)c(N3CCNCC3)cc21 | 0.39 µg/mL (≈ 1.2 µM) | 6.25 µg/mL (≈ 19.2 µM) | 12.5 µg/mL (≈ 38.3 µM) |
| Cl.O=C(O)c1cn(CCO)c2cc(N3CCNCC3)c(F)cc2c1=O | 0.39 µg/mL | 3.13 µg/mL | 1.56 µg/mL |
| CCn1cc(C(=O)O)c(=O)c2ccc(N3CCNCC3)c(Cl)c21.Cl | 0.39 µg/mL | 6.25 µg/mL | 3.13 µg/mL |
| Cl.O=C(O)c1cn(CCF)c2cc(N3CCNCC3)c(F)cc2c1=O | 0.1 µg/mL | 0.78 µg/mL | 1.56 µg/mL |
| C=CCn1cc(C(=O)O)c(=O)c2cc(F)c(N3CCNCC3)cc21.Cl | 0.2 µg/mL | 1.56 µg/mL | 3.13 µg/mL |
| CCn1cc(C(=O)O)c(=O)c2ccc(N3CCNCC3)c(F)c21.Cl | 0.78 µg/mL | 1.56 µg/mL | 12.5 µg/mL |
| Cl.Cn1cc(C(=O)O)c(=O)c2cc(F)c(N3CCNCC3)cc21 | 0.39 µg/mL | 1.56 µg/mL | 6.25 µg/mL |
| CCn1cc(C(=O)O)c(=O)c2cc(Cl)c(N3CCNCC3)cc21.Cl | 0.2 µg/mL | 3.13 µg/mL | 1.56 µg/mL |
| CCCn1cc(C(=O)O)c(=O)c2cc(F)c(N3CCNCC3)cc21.Cl | 0.2 µg/mL | 3.13 µg/mL | 1.56 µg/mL |
| CCn1cc(C(=O)O)c(=O)c2cc(Br)c(N3CCNCC3)cc21.Cl | 0.39 µg/mL | 12.5 µg/mL | 3.13 µg/mL |
| CCn1cc(C(=O)O)c(=O)c2cc(C)c(N3CCNCC3)cc21.Cl | 0.39 µg/mL | 6.25 µg/mL | 3.13 µg/mL |
| CCn1cc(C(=O)O)c(=O)c2ccc(C)nc21 [NALIDIXIC ACID] | 3.13 µg/mL (≈ 13.5 µM) | 100 µg/mL (≈ 431 µM) | > 100 µg/mL |
| CCn1cc(C(=O)O)c(=O)c2cc(F)c(N3CCNCC3)cc21 [NORFLOXACIN] | 0.05 µg/mL (≈ 0.157 µM) | 0.39 µg/mL (≈ 1.22 µM) | 0.39 µg/mL (≈ 1.22 µM) |
| CCn1cc(C(=O)O)c(=O)c2cc3c(cc21)OCO3 [OXOLINIC ACID] | 0.1 µg/mL (≈ 0.383 µM) | 25 µg/mL (≈ 95.7 µM) | 3.13 µg/mL (≈ 12 µM) |
| CCn1cc(C(=O)O)c(=O)c2cnc(N3CCNCC3)nc21 [PIPEMIDIC ACID] | 1.56 µg/mL (≈ 5.14 µM) | 12.5 µg/mL (≈ 41.2 µM) | 25 µg/mL (≈ 82.4 µM) |
